Experimental data published in ChEMBL document CHEMBL2203235, “Optimization of a natural product-based class of γ-secretase modulators” (J Med Chem, 2012).

Legend:
[1] = Modulation of gamma-secretase assessed as reduction in amyloid beta 40 level by cell based assay
[2] = Modulation of gamma-secretase assessed as reduction in amyloid beta 42 level by cell based assay
[3] = Modulation of gamma-secretase assessed as increase in amyloid beta 38 level by cell based assay
Liver microsomes = assay: Metabolic stability in human liver microsomes at 1 uM after 60 mins by LC/MS/MS analysis; details: 1 h
[4] = Modulation of gamma secretase in CHO-2B7 cells assessed as reduction in amyloid beta 42 level after 5 hrs by MSD ELISA; format: cell-based; details: Cricetulus griseus, CHO-2B7, 5 h
CHO-2B7 = assay: Modulation of gamma secretase in CHO-2B7 cells assessed as reduction in amyloid beta 40 level at 20 mM after 5 hrs by MSD ELISA; format: cell-based; design: scale not given: the % may be the effect or the level left; details: Cricetulus griseus
[5] = Drug uptake in CD1 mouse brain at 1 mg/kg, iv at 6 hrs
[6] = Ratio of drug uptake in brain to plasma in P-gp knockout mouse at 10 mg/kg, ip at 6 hrs; format: ADME, organism-based; design: dose 10 mg/kg, route intraperitoneal; details: brain and plasma, read-out: BPR
Procedure, shortened: (§1)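 Dosing was 10 mg/kg IP in MDR1 (P-gp) knockout mice and, identically, in wild-type FVB mice. Brain and plasma levels were taken 6 h after dosing to give a brain-to-plasma ratio.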

[7] = Ratio of drug uptake in brain to plasma in FVB mouse at 10 mg/kg, ip at 6 hrs; format: ADME, organism-based; design: dose 10 mg/kg, route intraperitoneal; details: brain and plasma, read-out: BPR; procedure, shortened: as §1
[8] = Plasma concentration in CD1 mouse at 1 mg/kg, iv at 6 hrs
[9] = Ratio of drug uptake in brain to plasma in CD1 mouse at 1 mg/kg, iv at 6 hrs; details: brain and plasma
[10] = Modulation of gamma secretase in CHO-2B7 cells assessed as reduction in amyloid beta 40 level after 5 hrs by MSD ELISA; format: cell-based; details: Cricetulus griseus, CHO-2B7, 5 h

Stability (Liver microsomes)	IC50 [4] [µM]	concentration at 6 h [5] [nM]	Kp at 6 h [6]	Kp at 6 h [7]	concentration at 6 h [8] [nM]	Kp at 6 h [9]	IC50 [10] [µM]	SMILES	IC50 [1] [µM]	IC50 [2] [µM]	IC50 [3] [µM]	Activity (CHO-2B7) [%]
								CC(=O)O[C@@H]([C@H]1C[C@@H](C)C2=C(O1)[C@H](O)[C@@]1(C)[C@@H]3CC[C@H]4C(C)(C)[C@@H](O[C@@H]5OC[C@@H](O)[C@H](O)[C@H]5O)CC[C@@]45C[C@@]35CC[C@]21C)C(C)(C)O	2.7	0.1	0.061	
Stable	2.3							CCO[C@@H]([C@H]1C[C@@H](C)[C@H]2[C@H](O1)[C@H](O)[C@@]1(C)[C@@H]3CC[C@H]4C(C)(C)[C@@H](O[C@H]5CN(CC(F)(F)F)CCO5)CC[C@@]45C[C@@]35CC[C@]21C)C(C)(C)O				44
Stable	0.091	11	3.1	0.035	274	0.04	5.4	CC(C)[C@@H](OC(=O)N1CCC1)[C@H]1C[C@@H](C)[C@H]2[C@H](O1)[C@H](O)[C@@]1(C)[C@@H]3CC[C@H]4C(C)(C)[C@@H](OC(=O)N(C)C5CN(C)C5)CC[C@@]45C[C@@]35CC[C@]21C				
